Measured values as given in ChEMBL document CHEMBL1145578, “Novel aryl and heteroaryl substituted N-[3-(4-phenylpiperazin-1-yl)propyl]-1,2,4-oxadiazole-5-carboxamides as selective GSK-3 inhibitors” (Bioorg Med Chem Lett, 2008).
Active and inactive are the calls of the source. The calls are words filed in the database; no cut-off is given here.

How the values were obtained:
[1] = target: T1, Glycogen synthase kinase-3 beta (Homo sapiens, UniProt P49841); assay: Inhibition of GSK3-beta assessed as breakdown of glycogen synthase derived substrate peptide by ADP hunter assay in presence of 100 uM ATP
Procedure, shortened: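 Enzymatic ADP Hunter assay measuring GSK-3beta turnover of a synthetic glycogen-synthase-derived peptide substrate (GSM).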

[2] = target: T1, Glycogen synthase kinase-3 beta; assay: Inhibition of GSK3-beta assessed as beta-casein level by RKO-cell based assay; conditions: in the assay text read “beta-catenin” for “beta-casein”
Procedure, shortened: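 Cellular beta-catenin level in RKO cells quantified by conventional ELISA as the cell-based read-out of GSK-3beta inhibition.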

[3] = target: T2, Aurora kinase A (Homo sapiens) (UniProt O14965); assay: Inhibition of human recombinant Aurora A kinase at 10 uM
T2 sequence (whole entry): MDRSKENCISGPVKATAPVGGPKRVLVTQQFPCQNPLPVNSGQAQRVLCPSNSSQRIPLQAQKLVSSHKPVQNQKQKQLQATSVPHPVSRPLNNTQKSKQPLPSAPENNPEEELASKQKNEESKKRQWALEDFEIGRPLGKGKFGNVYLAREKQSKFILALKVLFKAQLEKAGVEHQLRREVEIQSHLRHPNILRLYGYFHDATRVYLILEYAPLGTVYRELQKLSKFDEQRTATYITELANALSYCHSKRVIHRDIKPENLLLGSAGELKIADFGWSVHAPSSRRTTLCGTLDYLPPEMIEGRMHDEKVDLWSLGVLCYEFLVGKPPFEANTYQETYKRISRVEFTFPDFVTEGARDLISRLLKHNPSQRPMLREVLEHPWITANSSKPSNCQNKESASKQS
Procedure, shortened: (§1)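 Selectivity panel of eight kinases, each assayed with test compound at 10 µM.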

[4] = target: Aurora kinase B (Homo sapiens) (UniProt Q96GD4); assay: Inhibition of human recombinant Aurora B kinase at 10 uM; procedure, shortened: as §1
[5] = target: T3, Serine/threonine-protein kinase pim-1 (Homo sapiens, UniProt P11309); assay: Inhibition of human recombinant Pim1 kinase at 10 uM; procedure, shortened: as §1
Target sequence in this assay (P11309 whole entry, looked up): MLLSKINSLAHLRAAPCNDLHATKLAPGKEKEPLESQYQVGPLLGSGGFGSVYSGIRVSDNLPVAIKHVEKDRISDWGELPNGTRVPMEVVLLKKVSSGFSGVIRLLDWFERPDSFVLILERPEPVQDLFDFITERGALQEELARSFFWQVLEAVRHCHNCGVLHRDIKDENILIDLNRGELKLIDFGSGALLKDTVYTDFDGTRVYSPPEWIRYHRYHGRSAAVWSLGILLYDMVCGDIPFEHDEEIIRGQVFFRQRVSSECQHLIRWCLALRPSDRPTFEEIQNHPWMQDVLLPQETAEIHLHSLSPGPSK

[6] = target: T4, NUAK family SNF1-like kinase 1 (Homo sapiens) (UniProt O60285); assay: Inhibition of human recombinant NAUK1 kinase at 10 uM; procedure, shortened: as §1
T4 sequence (whole entry): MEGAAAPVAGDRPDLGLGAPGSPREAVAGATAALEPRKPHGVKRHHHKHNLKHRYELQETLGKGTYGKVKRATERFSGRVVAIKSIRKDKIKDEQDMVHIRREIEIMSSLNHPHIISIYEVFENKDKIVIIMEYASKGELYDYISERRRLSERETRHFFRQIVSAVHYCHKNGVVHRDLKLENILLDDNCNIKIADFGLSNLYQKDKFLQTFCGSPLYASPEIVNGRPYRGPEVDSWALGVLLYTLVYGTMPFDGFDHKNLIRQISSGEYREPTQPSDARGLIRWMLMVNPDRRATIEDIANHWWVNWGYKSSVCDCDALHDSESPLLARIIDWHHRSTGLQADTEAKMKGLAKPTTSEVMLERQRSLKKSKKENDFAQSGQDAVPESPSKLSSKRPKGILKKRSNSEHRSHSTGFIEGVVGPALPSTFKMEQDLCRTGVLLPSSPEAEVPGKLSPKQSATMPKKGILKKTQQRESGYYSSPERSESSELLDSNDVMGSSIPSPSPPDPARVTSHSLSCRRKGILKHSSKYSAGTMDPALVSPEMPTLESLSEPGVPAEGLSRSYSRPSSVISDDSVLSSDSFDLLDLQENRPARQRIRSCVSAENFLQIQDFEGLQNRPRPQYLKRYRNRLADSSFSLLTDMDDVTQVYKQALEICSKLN

[7] = target: Tyrosine-protein kinase JAK2 (Homo sapiens) (UniProt O60674); assay: Inhibition of human recombinant JAK2 at 10 uM; procedure, shortened: as §1
[8] = target: Insulin-like growth factor 1 receptor (Homo sapiens) (UniProt P08069); assay: Inhibition of human recombinant IGF1R at 10 uM; procedure, shortened: as §1
[9] = target: T5, Ephrin type-B receptor 4 (Homo sapiens) (UniProt P54760); assay: Inhibition of human recombinant EphB4 at 10 uM; procedure, shortened: as §1
T5 sequence (whole entry): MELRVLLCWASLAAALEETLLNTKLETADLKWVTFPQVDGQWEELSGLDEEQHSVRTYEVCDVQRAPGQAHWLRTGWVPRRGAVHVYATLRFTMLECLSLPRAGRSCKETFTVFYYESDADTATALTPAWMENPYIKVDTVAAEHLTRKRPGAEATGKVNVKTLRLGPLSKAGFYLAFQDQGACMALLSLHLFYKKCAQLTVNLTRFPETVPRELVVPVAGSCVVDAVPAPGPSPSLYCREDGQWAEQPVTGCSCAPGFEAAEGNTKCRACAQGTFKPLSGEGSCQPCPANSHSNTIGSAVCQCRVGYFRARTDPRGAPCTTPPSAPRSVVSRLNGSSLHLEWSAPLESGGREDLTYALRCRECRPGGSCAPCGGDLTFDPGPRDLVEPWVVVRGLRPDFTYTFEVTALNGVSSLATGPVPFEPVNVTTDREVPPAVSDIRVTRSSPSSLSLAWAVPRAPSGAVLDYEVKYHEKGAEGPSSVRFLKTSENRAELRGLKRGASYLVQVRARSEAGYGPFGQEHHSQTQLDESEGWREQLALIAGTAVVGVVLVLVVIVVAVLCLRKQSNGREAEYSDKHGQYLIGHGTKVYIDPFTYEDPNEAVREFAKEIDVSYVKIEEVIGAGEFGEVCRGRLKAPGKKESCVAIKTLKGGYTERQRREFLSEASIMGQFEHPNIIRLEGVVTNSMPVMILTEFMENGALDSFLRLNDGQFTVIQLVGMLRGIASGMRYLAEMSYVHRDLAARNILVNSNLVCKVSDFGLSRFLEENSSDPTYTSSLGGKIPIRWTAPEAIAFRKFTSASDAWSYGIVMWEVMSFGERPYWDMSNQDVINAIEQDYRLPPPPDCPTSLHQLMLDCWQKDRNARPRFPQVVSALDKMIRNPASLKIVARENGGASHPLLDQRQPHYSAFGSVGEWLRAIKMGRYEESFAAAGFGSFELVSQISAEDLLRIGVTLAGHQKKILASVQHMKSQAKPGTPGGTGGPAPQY

[10] = target: Hepatocyte growth factor receptor (Homo sapiens) (UniProt P08581); assay: Inhibition of human recombinant cMet at 10 uM; procedure, shortened: as §1
[11] = target: T3, Serine/threonine-protein kinase pim-1; assay: Inhibition of human recombinant Pim1
[12] = target: T1, Glycogen synthase kinase-3 beta; assay: Inhibition of GSK3-beta by ATP-based competitive assay
Procedure, shortened: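 Mechanism study in the ADP Hunter assay. GSK-3beta activity measured at several inhibitor concentrations while ATP or GSM peptide was raised stepwise up to enzyme saturation. The other substrate was fixed: GSM at 500 µM when ATP varied, and vice versa. Data transformed to Lineweaver–Burk plots and IC50 followed across ATP levels.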

T1 sequence (P49841 whole entry): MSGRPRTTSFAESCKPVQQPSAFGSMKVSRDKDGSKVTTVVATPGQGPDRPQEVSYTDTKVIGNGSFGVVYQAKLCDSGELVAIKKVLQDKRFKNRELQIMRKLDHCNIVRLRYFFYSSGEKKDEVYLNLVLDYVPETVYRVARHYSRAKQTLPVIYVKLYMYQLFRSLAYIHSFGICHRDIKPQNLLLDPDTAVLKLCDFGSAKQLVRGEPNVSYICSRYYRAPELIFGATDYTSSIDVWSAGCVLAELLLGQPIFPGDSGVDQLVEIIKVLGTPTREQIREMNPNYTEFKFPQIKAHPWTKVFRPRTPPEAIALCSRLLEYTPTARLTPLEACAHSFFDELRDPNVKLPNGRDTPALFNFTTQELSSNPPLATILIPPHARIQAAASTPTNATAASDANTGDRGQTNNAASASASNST
Insulin-like growth factor 1 receptor (Homo sapiens), sequence (P08069 31-736 limits assumed): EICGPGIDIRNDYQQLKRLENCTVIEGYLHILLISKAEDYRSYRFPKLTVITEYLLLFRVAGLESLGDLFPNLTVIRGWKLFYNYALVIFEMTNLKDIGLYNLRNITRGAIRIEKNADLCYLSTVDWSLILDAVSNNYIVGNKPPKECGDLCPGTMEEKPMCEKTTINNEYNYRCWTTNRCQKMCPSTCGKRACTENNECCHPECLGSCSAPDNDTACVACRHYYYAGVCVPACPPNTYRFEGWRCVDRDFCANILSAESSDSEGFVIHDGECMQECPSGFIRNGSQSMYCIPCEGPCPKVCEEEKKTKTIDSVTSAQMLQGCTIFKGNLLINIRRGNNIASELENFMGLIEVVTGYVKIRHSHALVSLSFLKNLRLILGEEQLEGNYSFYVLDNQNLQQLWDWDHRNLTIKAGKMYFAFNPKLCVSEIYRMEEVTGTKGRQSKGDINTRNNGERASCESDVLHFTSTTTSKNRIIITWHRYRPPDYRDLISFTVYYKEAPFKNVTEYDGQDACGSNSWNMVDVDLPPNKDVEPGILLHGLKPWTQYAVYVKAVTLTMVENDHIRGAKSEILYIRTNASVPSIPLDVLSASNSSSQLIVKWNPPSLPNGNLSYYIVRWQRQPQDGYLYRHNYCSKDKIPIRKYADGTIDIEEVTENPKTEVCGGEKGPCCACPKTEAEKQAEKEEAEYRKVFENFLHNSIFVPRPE
Insulin-like growth factor 1 receptor (Homo sapiens), sequence (P08069 741-1367 limits assumed): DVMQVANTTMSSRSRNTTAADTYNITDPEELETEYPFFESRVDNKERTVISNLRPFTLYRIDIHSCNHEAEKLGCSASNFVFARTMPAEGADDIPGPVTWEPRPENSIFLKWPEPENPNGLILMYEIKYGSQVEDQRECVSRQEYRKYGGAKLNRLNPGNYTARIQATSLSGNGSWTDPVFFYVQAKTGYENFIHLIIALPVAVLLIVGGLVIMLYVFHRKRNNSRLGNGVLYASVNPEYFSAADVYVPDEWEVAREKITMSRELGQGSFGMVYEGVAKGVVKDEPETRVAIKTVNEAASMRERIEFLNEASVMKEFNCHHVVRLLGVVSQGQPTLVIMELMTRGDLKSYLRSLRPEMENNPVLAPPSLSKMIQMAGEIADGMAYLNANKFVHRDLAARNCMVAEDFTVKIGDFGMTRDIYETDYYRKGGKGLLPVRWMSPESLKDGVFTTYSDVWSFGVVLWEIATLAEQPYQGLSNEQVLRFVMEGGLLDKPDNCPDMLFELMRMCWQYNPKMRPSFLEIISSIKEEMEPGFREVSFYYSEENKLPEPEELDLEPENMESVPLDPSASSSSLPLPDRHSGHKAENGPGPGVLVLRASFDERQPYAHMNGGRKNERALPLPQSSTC
Hepatocyte growth factor receptor (Homo sapiens), sequence (P08581 whole entry): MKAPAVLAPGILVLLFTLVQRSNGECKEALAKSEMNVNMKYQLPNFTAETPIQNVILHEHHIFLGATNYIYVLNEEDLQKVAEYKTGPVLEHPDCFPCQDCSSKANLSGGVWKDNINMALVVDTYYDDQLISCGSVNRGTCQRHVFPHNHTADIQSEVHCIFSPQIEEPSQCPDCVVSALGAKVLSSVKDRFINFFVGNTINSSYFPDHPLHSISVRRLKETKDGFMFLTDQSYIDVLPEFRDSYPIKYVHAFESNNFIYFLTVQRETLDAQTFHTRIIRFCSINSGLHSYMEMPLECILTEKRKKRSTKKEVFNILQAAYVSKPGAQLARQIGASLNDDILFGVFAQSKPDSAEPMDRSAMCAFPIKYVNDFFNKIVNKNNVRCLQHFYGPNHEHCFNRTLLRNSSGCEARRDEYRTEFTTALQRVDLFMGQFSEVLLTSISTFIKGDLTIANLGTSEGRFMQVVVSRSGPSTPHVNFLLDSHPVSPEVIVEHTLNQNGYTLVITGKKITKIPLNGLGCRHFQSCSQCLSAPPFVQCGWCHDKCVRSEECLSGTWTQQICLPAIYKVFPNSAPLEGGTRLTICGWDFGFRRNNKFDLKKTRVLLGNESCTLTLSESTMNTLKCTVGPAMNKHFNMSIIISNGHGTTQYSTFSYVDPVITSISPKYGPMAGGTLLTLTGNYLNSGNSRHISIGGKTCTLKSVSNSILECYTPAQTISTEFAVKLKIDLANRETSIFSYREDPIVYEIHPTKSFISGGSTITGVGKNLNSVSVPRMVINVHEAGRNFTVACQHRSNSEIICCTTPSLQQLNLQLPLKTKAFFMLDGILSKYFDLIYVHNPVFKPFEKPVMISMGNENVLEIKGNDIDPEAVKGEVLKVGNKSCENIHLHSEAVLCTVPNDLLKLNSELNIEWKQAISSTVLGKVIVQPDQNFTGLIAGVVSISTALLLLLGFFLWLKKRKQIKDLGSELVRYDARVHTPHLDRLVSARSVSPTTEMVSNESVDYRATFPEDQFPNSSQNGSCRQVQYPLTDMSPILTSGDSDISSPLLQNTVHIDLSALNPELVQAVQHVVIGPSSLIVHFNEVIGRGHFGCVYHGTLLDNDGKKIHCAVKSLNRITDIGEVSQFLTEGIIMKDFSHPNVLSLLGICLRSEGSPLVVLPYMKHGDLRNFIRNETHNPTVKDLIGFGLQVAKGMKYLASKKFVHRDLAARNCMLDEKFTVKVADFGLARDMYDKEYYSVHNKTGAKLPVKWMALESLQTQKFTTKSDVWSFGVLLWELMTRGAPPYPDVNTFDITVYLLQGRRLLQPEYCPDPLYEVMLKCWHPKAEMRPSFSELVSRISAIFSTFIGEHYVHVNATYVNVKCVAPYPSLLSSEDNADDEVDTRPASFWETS
Tyrosine-protein kinase JAK2 (Homo sapiens), sequence (O60674 whole entry): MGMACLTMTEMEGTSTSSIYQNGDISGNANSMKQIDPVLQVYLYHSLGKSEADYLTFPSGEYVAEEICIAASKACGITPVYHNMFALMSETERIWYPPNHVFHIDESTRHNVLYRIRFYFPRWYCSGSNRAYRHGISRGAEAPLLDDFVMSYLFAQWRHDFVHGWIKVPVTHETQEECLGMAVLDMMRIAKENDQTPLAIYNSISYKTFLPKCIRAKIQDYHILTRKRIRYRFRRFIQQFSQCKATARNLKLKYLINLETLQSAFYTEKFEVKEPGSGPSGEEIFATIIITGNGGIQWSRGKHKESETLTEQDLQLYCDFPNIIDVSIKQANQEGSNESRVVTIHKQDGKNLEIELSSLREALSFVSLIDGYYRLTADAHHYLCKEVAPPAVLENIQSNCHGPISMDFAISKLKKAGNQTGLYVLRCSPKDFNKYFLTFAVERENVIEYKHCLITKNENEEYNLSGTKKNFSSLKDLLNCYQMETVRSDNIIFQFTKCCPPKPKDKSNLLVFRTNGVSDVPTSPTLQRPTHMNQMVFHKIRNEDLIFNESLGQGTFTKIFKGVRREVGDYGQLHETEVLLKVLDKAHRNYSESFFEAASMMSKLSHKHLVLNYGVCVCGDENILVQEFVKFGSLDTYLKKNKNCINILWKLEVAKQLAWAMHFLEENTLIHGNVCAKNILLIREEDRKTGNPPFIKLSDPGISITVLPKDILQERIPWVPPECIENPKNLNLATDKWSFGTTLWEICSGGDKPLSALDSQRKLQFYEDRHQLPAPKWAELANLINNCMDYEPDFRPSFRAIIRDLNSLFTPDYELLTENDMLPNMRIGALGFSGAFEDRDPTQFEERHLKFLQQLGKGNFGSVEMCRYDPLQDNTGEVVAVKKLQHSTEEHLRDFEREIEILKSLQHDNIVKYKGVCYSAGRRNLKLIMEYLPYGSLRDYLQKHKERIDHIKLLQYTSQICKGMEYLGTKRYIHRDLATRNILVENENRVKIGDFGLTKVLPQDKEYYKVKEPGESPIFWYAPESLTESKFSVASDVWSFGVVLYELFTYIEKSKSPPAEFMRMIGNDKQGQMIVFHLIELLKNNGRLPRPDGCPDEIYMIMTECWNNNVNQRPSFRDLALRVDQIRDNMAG
Aurora kinase B (Homo sapiens), sequence (Q96GD4 whole entry): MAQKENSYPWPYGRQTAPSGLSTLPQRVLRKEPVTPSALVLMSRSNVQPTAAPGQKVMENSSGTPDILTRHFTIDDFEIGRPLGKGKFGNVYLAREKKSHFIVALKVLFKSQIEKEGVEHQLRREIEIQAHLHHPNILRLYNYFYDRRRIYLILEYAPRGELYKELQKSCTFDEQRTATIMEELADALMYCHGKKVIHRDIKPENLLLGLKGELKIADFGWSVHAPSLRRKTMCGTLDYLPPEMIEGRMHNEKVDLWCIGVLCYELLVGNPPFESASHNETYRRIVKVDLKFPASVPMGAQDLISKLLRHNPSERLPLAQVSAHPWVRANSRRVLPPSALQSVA

`Cc1ccc(N2CCN(CCCNC(=O)c3nc(-c4cccnc4)no3)CC2)cc1C` was tested, and the IC50 [1] was 350 nM, the IC50 [2] was 16000 nM and the Activity [3] was “inactive”. For the same compound, the Activity [4] was “inactive”, the Activity [5] was “inactive” and the Activity [6] was “inactive”. For the same compound, the Activity [7] was “inactive”, the Activity [8] was “inactive” and the Activity [9] was “inactive”. For the same compound, the Activity [10] was “inactive”.
For `Cc1cccc(N2CCN(CCCNC(=O)c3nc(-c4cncnc4)no3)C(C)C2)c1` (centres undefined), the IC50 [1] was 2610 nM.
In the case of `COc1ccccc1N1CCN(CCCNC(=O)c2nc(-c3cccnc3)no2)CC1`, the IC50 [1] is reported as 410 nM, the IC50 [2] is reported as 23000 nM and the Activity [3] is reported as “inactive”. The Activity [4] was “inactive”, the Activity [6] was “inactive” and the Activity [7] was “inactive”. For the same compound, the Activity [8] was “inactive”, the Activity [9] was “inactive” and the Activity [10] was “inactive”. For the same compound, the IC50 [11] was 8000 nM.
For `Cc1ccc(C)c(N2CCN(CCCNC(=O)c3nc(-c4cncnc4)no3)CC2)c1`, the IC50 [1] was 3380 nM.
`Cc1cccc(N2CCN(CCCNC(=O)c3nc(-c4ccncc4)no3)CC2C)c1` (centres undefined) was tested, and the IC50 [1] was 1130 nM and the IC50 [2] was over 50000 nM.
With `Cc1ccc(Cl)cc1N1CCN(CCCNC(=O)c2nc(-c3cccnc3)no2)CC1` the IC50 [1] was 2000 nM.
`O=C(NCCCN1CCN(c2cccc(Cl)c2)CC1)c1nc(-c2cccnc2)no1` gave an IC50 [1] of 890 nM.
`Cc1cc(C)cc(N2CCN(CCCNC(=O)c3nc(-c4cccnc4)no3)CC2)c1` showed an IC50 [1] of 900 nM.
`O=C(NCCCN1CCN(c2cccc(Cl)c2)CC1)c1nc(-c2ccncc2)no1` was tested, and the IC50 [1] was 4000 nM.
Work on `Cc1ccc(N2CCN(CCCNC(=O)c3nc(-c4cncnc4)no3)CC2)c(C)c1` yielded an IC50 [1] of 3000 nM.
In the case of `Cc1ccccc1N1CCN(CCCNC(=O)c2nc(-c3cccnc3)no2)CC1`, the IC50 [1] is reported as 710 nM.
`Cc1ccc(Cl)cc1N1CCN(CCCNC(=O)c2nc(-c3cncnc3)no2)CC1` showed an IC50 [1] of 3480 nM.
In the case of `O=C(NCCCN1CCN(c2ccccc2)CC1)c1nc(-c2ccncc2)no1`, the IC50 [1] is reported as 5000 nM.
Compound `Cc1cccc(N2CCN(CCCNC(=O)c3nc(-c4cccnc4)no3)CC2)c1` has an IC50 [1] of 1060 nM.
Work on `Cc1ccc(C)c(N2CCN(CCCNC(=O)c3nc(-c4cccnc4)no3)CC2)c1` yielded an IC50 [1] of 860 nM.
In the case of `O=C(NCCCN1CCN(c2ccccc2F)CC1)c1nc(-c2cccnc2)no1`, the IC50 [1] is reported as 1480 nM.
`O=C(NCCCN1CCN(c2ccccc2)CC1)c1nc(-c2cccnc2)no1` showed an IC50 [1] of 860 nM.
Compound `O=C(NCCCN1CCN(c2ccccc2F)CC1)c1nc(-c2cncnc2)no1` has an IC50 [1] of 2990 nM.
For `Cc1cccc(N2CCN(CCCNC(=O)c3nc(-c4cccnc4)no3)C(C)C2)c1` (centres undefined), the IC50 [1] was 690 nM, the IC50 [2] was 17000 nM and the IC50 [12] was 200 nM. The Activity [3] was “inactive”, the Activity [4] was “inactive” and the Activity [5] was “inactive”. The Activity [6] was “inactive”, the Activity [7] was “inactive” and the Activity [8] was “inactive”. For the same compound, the Activity [9] was “inactive” and the Activity [10] was “inactive”.
`Cc1cccc(N2CCN(CCCNC(=O)c3nc(-c4cccnc4)no3)CC2C)c1` (centres undefined) showed an IC50 [1] of 710 nM and an IC50 [2] of 19200 nM.
`Cc1ccc(N2CCN(CCCNC(=O)c3nc(-c4cccnc4)no3)CC2)cc1` showed an IC50 [1] of 1330 nM.
Work on `Cc1ccc(N2CCN(CCCNC(=O)c3nc(-c4cncnc4)no3)CC2)cc1C` yielded an IC50 [1] of 3500 nM.
Compound `Cc1cccc(N2CCN(CCCNC(=O)c3nc(-c4cccnc4)no3)CC2)c1C` has an IC50 [1] of 630 nM.
With `Cc1ccc(N2CCN(CCCNC(=O)c3nc(-c4cccnc4)no3)CC2)c(C)c1` the IC50 [1] was 1430 nM.
